Results reported in ChEMBL document CHEMBL3259519, “Targeting triple-negative breast cancer cells with 6,7-bis(hydroxymethyl)-1H,3H-pyrrolo[1,2-c]thiazoles” (Eur J Med Chem, 2014).
The source made the active and inactive calls. The calls are words filed in the database; no cut-off is given here.

Tests used:
[1] = test system: HCC1806; assay: Antiproliferative activity against ER, PR, HER2-deficient human HCC1806 cells as growth inhibition after 48 hrs by MTT assay; assay type: functional, cell-based; conditions: HCC1806, 48 h
In short: (§1)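 Cells were seeded at 2x10^4/well and left to attach overnight. Compounds in DMSO were diluted in medium and applied for 24, 48, 72 or 96 h. Cells were then PBS-washed and given 0.5 mg/mL MTT (pH 7.4) at 37 °C for 4 h. Formazan was dissolved in acid isopropanol. IC50 came from dose-response curves by exponential decay fitting (r2>0.9), with 95% CI.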

[2] = test system: MCF7; assay: Antiproliferative activity against human MCF7 cells expressing ER and BRCA2 assessed as growth inhibition after 96 hrs by MTT assay; assay type: functional, cell-based; conditions: MCF7, 96 h; in short: as §1
[3] = test system: HCC1806; assay: Induction of apoptosis in triple negative ER, PR, HER2-deficient human HCC1806 cells assessed as increase of necrotic cells at IC50 after 48 hrs by Annexin V/propidium iodide staining-based flow cytometry relative to control; assay type: functional, cell-based
In short: (§2)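 2x10^6 cells were attached overnight, then given IC50 for 48 h (DMSO 0.1%). PBS-washed cells were stained with Annexin V-FITC and PI in binding buffer for 15 min at 4 °C in the dark. Flow cytometry used 488 nm excitation. Cells were gated as viable, apoptotic, late apoptotic/necrotic or necrotic, reported as mean ± SD (n≥5).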

[4] = test system: HCC1806; assay: Induction of apoptosis in ER, PR, HER2-deficient human HCC1806 cells as increase in Bax/Bcl2 expression ratio at IC50 after 48 hrs by flow cytometry relative to control
[5] = test system: MCF7; assay: Cytotoxicity against human MCF7 cells expressing ER and BRCA2 assessed as reduction of survival factor at IC50 incubated for 48 hrs measured after 12 days by crystal violet staining-based clonogenic assay; assay type: functional, cell-based
[6] = test system: MCF7; assay: Antiproliferative activity against human MCF7 cells expressing ER and BRCA2 assessed as growth inhibition after 72 hrs by MTT assay; assay type: functional, cell-based; conditions: MCF7, 72 h; in short: as §1
[7] = test system: MCF7; assay: Induction of apoptosis in human MCF7 cells expressing ER and BRCA2 assessed as increase of late apoptotic/nectrotic cells at IC50 after 48 hrs by Annexin V/propidium iodide staining-based flow cytometry relative to control; assay type: functional, cell-based; in short: as §2
[8] = test system: HCC1806; assay: Antiproliferative activity against ER, PR, HER2-deficient human HCC1806 cells as growth inhibition after 96 hrs by MTT assay; assay type: functional, cell-based; conditions: HCC1806, 96 h; in short: as §1
[9] = test system: MCF7; assay: Cell cycle arrest in human MCF7 cells expressing ER and BRCA2 assessed as blockade at G2/M phase at IC50 after 48 hrs by propidium staining-based FACS analysis; assay type: functional
In short: (§3)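 2x10^6 cells were attached overnight, then exposed to IC50 for 48 h (DMSO 0.1%). They were fixed in ice-cold 70% ethanol for 30 min in the dark, PBS-washed and stained with PI/RNase for 15 min at RT. Flow cytometry used 488 nm excitation and a 585/42 filter. Sub-G0, G0/G1, S and G2/M fractions were reported as mean ± SD (n≥5).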

[10] = test system: HCC1806; assay: Cytotoxicity against ER, PR, HER2-deficient human HCC1806 cells as reduction of total protein content at IC50 incubated for 48 hrs by SRB assay relative to control; assay type: functional; parameters: scale not given: the % may be the effect or the level left
[11] = test system: HCC1954; assay: Antiproliferative activity against human HCC1954 cells expressing HER2 assessed as growth inhibition after 24 hrs by MTT assay; assay type: functional, cell-based; conditions: HCC1954, 24 h; in short: as §1
[12] = test system: MCF7; assay: Cell cycle arrest in human MCF7 cells expressing ER and BRCA2 assessed as increase in accumulation at S phase at IC50 after 48 hrs by propidium staining-based FACS analysis; assay type: functional; in short: as §3
[13] = test system: HCC1806; assay: Induction of apoptosis in triple negative ER, PR, HER2-deficient human HCC1806 cells assessed as increase of late apoptotic/nectrotic cells at IC50 after 48 hrs by Annexin V/propidium iodide staining-based flow cytometry relative to control; assay type: functional, cell-based; in short: as §2
[14] = test system: HCC1954; assay: Antiproliferative activity against human HCC1954 cells expressing HER2 assessed as growth inhibition after 72 hrs by MTT assay; assay type: functional, cell-based; conditions: HCC1954, 72 h; in short: as §1
[15] = test system: MCF7; assay: Antiproliferative activity against human MCF7 cells expressing ER and BRCA2 assessed as growth inhibition after 24 hrs by MTT assay; assay type: functional, cell-based; conditions: MCF7, 24 h; in short: as §1
[16] = test system: MCF7; assay: Induction of apoptosis in human MCF7 cells expressing ER and BRCA2 assessed as increase in p53 expression at IC50 after 48 hrs by Western blotting analysis relative to control; assay type: functional, cell-based
In short: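 Cells were treated with IC50 for 48 h and lysed on ice in RIPA with protease inhibitors, then sonicated and centrifuged. Protein was quantified by BCA and separated on 10% SDS-PAGE, then transferred and blocked with 4% BSA/TBS-T. Blots were probed overnight at 4 °C with anti-p53 (DO7) and actin, then anti-mouse secondary. ECF fluorescence was scanned and quantified.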

[17] = test system: HCC1806; assay: Induction of DNA strand break in ER, PR, HER2-deficient human HCC1806 cells at IC50 after 48 hrs by alkaline comet assay; assay type: functional, cell-based
In short: (§4)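 5x10^5 cells got IC50 or 3x IC50 for 48 h (DMSO 0.1%); H2O2-treated cells served as positive control. Cells in 1% low-melt agarose went onto slides precoated with normal-melt agarose. Slides were lysed overnight in alkaline buffer (2.5 M NaCl, EDTA, Tris, DMSO, Triton X-100). Electrophoresis ran in 300 mM NaOH/1 mM EDTA (pH>13) at 25 V for 15 min. Slides were neutralized in Tris pH 7.4 and stained with 25 µg/mL ethidium bromide for fluorescence microscopy.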

[18] = test system: MCF7; assay: Cytotoxicity against human MCF7 cells expressing ER and BRCA2 assessed as reduction of total protein content at IC50 after 48 hrs by SRB assay relative to control; assay type: functional; parameters: scale not given: the % may be the effect or the level left
[19] = test system: MCF7; assay: Cell cycle arrest in human MCF7 cells expressing ER and BRCA2 assessed as decrease in accumulation at G0/G1 phase at IC50 after 48 hrs by propidium staining-based FACS analysis; assay type: functional; in short: as §3
[20] = test system: HCC1806; assay: Antiproliferative activity against ER, PR, HER2-deficient human HCC1806 cells as growth inhibition after 24 hrs by MTT assay; assay type: functional, cell-based; conditions: HCC1806, 24 h; in short: as §1
[21] = test system: HCC1806; assay: Induction of apoptosis in triple negative ER, PR, HER2-deficient human HCC1806 cells assessed as reduction of long term cell survival at IC50 after 48 hrs by clonogenic assay relative to control
[22] = test system: HCC1954; assay: Antiproliferative activity against human HCC1954 cells expressing HER2 assessed as growth inhibition after 96 hrs by MTT assay; assay type: functional, cell-based; conditions: HCC1954, 96 h; in short: as §1
[23] = test system: HCC1954; assay: Antiproliferative activity against human HCC1954 cells expressing HER2 assessed as growth inhibition after 48 hrs by MTT assay; assay type: functional, cell-based; conditions: HCC1954, 48 h; in short: as §1
[24] = test system: MCF7; assay: Induction of DNA strand break in human MCF7 cells expressing ER and BRCA2 at IC50 after 48 hrs by alkaline comet assay; assay type: functional, cell-based; in short: as §4
[25] = test system: HCC1806; assay: Induction of DNA strand break in ER, PR, HER2-deficient human HCC1806 cells at 3 x IC50 after 48 hrs by alkaline comet assay; assay type: functional, cell-based; in short: as §4
[26] = test system: MCF7; assay: Induction of apoptosis in human MCF7 cells expressing ER and BRCA2 assessed as increase in Bax/Bcl2 expression ratio at IC50 after 48 hrs by flow cytometry relative to control
[27] = test system: MCF7; assay: Induction of apoptosis in human MCF7 cells expressing ER and BRCA2 assessed as early apoptotic cells at IC50 after 48 hrs by Annexin V/propidium iodide staining-based flow cytometry relative to control; assay type: functional, cell-based; in short: as §2
[28] = test system: MCF7; assay: Induction of apoptosis in human MCF7 cells expressing ER and BRCA2 assessed as decrease in viable cells at IC50 after 48 hrs by Annexin V/propidium iodide staining-based flow cytometry relative to control; assay type: functional; in short: as §2
[29] = test system: MCF7; assay: Antiproliferative activity against human MCF7 cells expressing ER and BRCA2 assessed as growth inhibition after 48 hrs by MTT assay; assay type: functional, cell-based; conditions: MCF7, 48 h; in short: as §1
[30] = test system: MCF7; assay: Induction of DNA strand break in human MCF7 cells expressing ER and BRCA2 at 3 x IC50 after 48 hrs by alkaline comet assay; assay type: functional, cell-based; in short: as §4
[31] = test system: HCC1806; assay: Cell cycle arrest in ER, PR, HER2-deficient human HCC1806 cells as decrease in accumulation at G0/G1 phase at IC50 after 48 hrs by propidium staining-based FACS analysis; assay type: functional; in short: as §3
[32] = test system: HCC1806; assay: Cell cycle arrest in ER, PR, HER2-deficient human HCC1806 cells as accumulation at S phase at IC50 after 48 hrs by propidium staining-based FACS analysis; assay type: functional; in short: as §3
[33] = test system: MCF7; assay: Induction of apoptosis in human MCF7 cells expressing ER and BRCA2 assessed as increase of necrotic cells at IC50 after 48 hrs by Annexin V/propidium iodide staining-based flow cytometry relative to control; assay type: functional, cell-based; in short: as §2
[34] = test system: HCC1806; assay: Induction of apoptosis in triple negative ER, PR, HER2-deficient human HCC1806 cells assessed as decrease of viable cells at IC50 after 48 hrs by Annexin V/propidium iodide staining-based flow cytometry relative to control; assay type: functional; in short: as §2
[35] = test system: HCC1806; assay: Antiproliferative activity against ER, PR, HER2-deficient human HCC1806 cells as growth inhibition after 72 hrs by MTT assay; assay type: functional, cell-based; conditions: HCC1806, 72 h; in short: as §1
[36] = test system: HCC1806; assay: Cytotoxicity against ER, PR, HER2-deficient human HCC1806 cells as reduction of survival factor at IC50 incubated for 48 hrs measured after 12 days by crystal violet staining-based clonogenic assay; assay type: functional
[37] = test system: HCC1806; assay: Cell cycle arrest in ER, PR, HER2-deficient human HCC1806 cells as accumulation at pre-G0 phase phase at IC50 after 48 hrs by propidium staining-based FACS analysis; assay type: functional; in short: as §3
[38] = test system: HCC1806; assay: Cell cycle arrest in ER, PR, HER2-deficient human HCC1806 cells as blockade at G0/G1 phase at IC50 after 48 hrs by propidium staining-based FACS analysis; assay type: functional; in short: as §3
[39] = test system: HCC1806; assay: Cell cycle arrest in ER, PR, HER2-deficient human HCC1806 cells as accumulation at G2/M phase at IC50 after 48 hrs by propidium staining-based FACS analysis; assay type: functional; in short: as §3

## Cc1c(CO)c(CO)c2n1[C@@H](c1ccc(O)cc1)SC2
[1]
  IC50: 26.4 µM
[2]
  IC50: 29.5 µM
[3]
  Activity: Active
[4]
  Activity: Active
[5]
  Activity: Active
[6]
  IC50: 53.9 µM
[7]
  Activity: Active
[8]
  IC50: 5.4 µM
[9]
  Activity: inactive
[10]
  Activity: 50%
[11]
  IC50: > 100 µM
[12]
  Activity: Active
[13]
  Activity: Active
[14]
  IC50: 46.6 µM
[15]
  IC50: > 100 µM
[16]
  Activity: Active
[17]
  Activity: Active
[18]
  Activity: 15.4%
[19]
  Activity: Active
[20]
  IC50: 80.3 µM
[21]
  Activity: 1.4%
[22]
  IC50: 27.4 µM
[23]
  IC50: 65.6 µM
[24]
  Activity: Active
[25]
  Activity: Active
[26]
  Activity: Active
[27]
  Activity: Active
[28]
  Activity: 21.4%
[29]
  IC50: 86.2 µM
[30]
  Activity: Active
[31]
  Activity: Active
[32]
  Activity: Active
[33]
  Activity: Active
[34]
  Activity: Active
[35]
  IC50: 11.9 µM
[36]
  Activity: <2%
[37]
  Activity: Active

## Cc1c(CO)c(CO)c2n1[C@@H](c1ccccc1)SC2
[1]
  IC50: 81.4 µM
[3]
  Activity: Active
[5]
  Activity: Active
[7]
  Activity: Active
[8]
  IC50: 13.9 µM
[9]
  Activity: Active
[10]
  Activity: 50%
[11]
  IC50: 98.2 µM
[12]
  Activity: Active
[13]
  Activity: Active
[14]
  IC50: 26.2 µM
[17]
  Activity: Active
[38]
  Activity: Active
[18]
  Activity: 50%
[19]
  Activity: Active
[20]
  IC50: > 100 µM
[22]
  IC50: 24.9 µM
[23]
  IC50: 27 µM
[24]
  Activity: Active
[25]
  Activity: Active
[39]
  Activity: inactive
[28]
  Activity: 55%
[30]
  Activity: Active
[32]
  Activity: inactive
[33]
  Activity: Active
[34]
  Activity: 60%
[35]
  IC50: 51.3 µM
[36]
  Activity: <2%

## COc1ccc([C@H]2SCc3c(CO)c(CO)c(C)n32)cc1
[1]
  IC50: 28 µM
[2]
  IC50: 6.6 µM
[6]
  IC50: 32.7 µM
[8]
  IC50: 12.3 µM
[11]
  IC50: > 100 µM
[14]
  IC50: 56.1 µM
[15]
  IC50: > 100 µM
[20]
  IC50: 89 µM
[22]
  IC50: 19.2 µM
[23]
  IC50: 84.4 µM
[29]
  IC50: 46.9 µM
[35]
  IC50: 19.4 µM
